The test system of this series is MS2 coat protein. Put plainly: apparent Kd, MS2 coat protein; higher = weaker binding; RNA-MaP array; FMN 200 µM where present. An outline of the steps: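 Stalled E. coli RNA polymerase transcribed the designs on Illumina sequencing-chip clusters. SNAP-549-labelled MS2 coat protein was titrated from 0.7 or 1.5 nM, doubling to 3 µM, without and then with constant ligand, in 100 mM Tris-HCl pH 7.5, 80 mM KCl, 4 mM MgCl2, BSA, DTT, yeast tRNA and Tween-20. Per-cluster binding curves were fitted to green signal normalised to red-channel RNA signal and control-cluster median Fmax. The apparent Kd is the median of the filtered fits.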

[1] abbreviates: designed as: ON switch for flavin mononucleotide, no ligand.
Where [2] appears, read: ligand present: flavin mononucleotide, designed as: ON switch for flavin mononucleotide.
The mark [3] stands for this setting: designed as: OFF switch for flavin mononucleotide, no ligand.
[4] abbreviates: ligand present: flavin mononucleotide, designed as: OFF switch for flavin mononucleotide.

Take “GGGUACAUCGGAGGAUAUCAUGUUAAUACAUGAGGAUCACCCAUGUCGAUGGAGACAUCGGAGAUUGAGAAGGCCGAUGUACCG”: the apparent Kd (in general, a dissociation constant that holds for the conditions of the assay) is, setting by setting: under setting [1], 322 nM; under setting [2], 11.4 nM.

Regarding “AAGAUGCGGAUAGGAUAUGGAAAUUAAUAAAGACCAGAAGGAUUGGUCACACAACAUGAGGAUCACCCAUGUGUGUGUUGUGAA”, the “apparent Kd” value runs as follows: under setting [3], 13.6 nM; under setting [4], 10.6 nM.

As for “AAAUCUCAGAUAGGAUAUAUAGGAUAACUUAAGACCUAACAUGAGGAUCACCCAUGUGAUUAUUCGUAGAAGGAUCAUUGACCC”, the “apparent Kd” value runs as follows: under setting [1], 166 nM; under setting [2], 175 nM.

Regarding “ACAUGAGGAUCACCCAUGUUUGCAUAGGAUAUUGAGGAUUAGGGAUGUUUUUUUGGAUUUGCCCACAAGAAGGAUGUAUGUUUU”, the “apparent Kd” value runs as follows: under setting [1], 8.56 nM; under setting [2], 7.96 nM.

“CCUUUUGUAUAAGGAUAUGUAACAAGGUAUAGAUCGGUAGAAUUUGUGCUUACAGAAGGUAUACAUGAGGAUCACCCAUGUCGA”: the “apparent Kd” value was 22.1 nM under setting [3] and 140 nM under setting [4].

Turning to “GGAAAACAUGAGGAUCACCCAUGUGAGGAUAUCGAUGUCCAGGGCCGGGUGCGGGACUCGAGAAGGCACUUGGA”, the “apparent Kd” value under setting [3] worked out at 64.5 nM and the “apparent Kd” value under setting [4] amounted to 41.6 nM.

With “CGACAGUACACAGGAUAUCCUCGACUUUGUCGAGGAGAAGGGUGUAAACAUGAGGAUCACCCAUGUAUACUGUCGAAAUAUAAU”, the “apparent Kd” value by setting is: under setting [1], 350 nM; under setting [2], 38.7 nM.

Take “CGUCCGUGGGUAGUGAUCGUACAUGAGGAUCACCCAUGUGAGAAGGAUAUGCAUGCACGCGGACAGCAGAAGGUCUCACAACAA”: the “apparent Kd” value was found to be 133 nM under setting [3] and 429 nM under setting [4].

For “UAUUUUUAUGUAAGGAUAUGGGUUUGGUUGCGGGCUUAGAAGGUACAUGAGGAUCACCCAUGUAUAAUGUGCGU”, the “apparent Kd” value under setting [3] turned out to be 29.6 nM and the “apparent Kd” value under setting [4] stood at 30.5 nM.

On to “GAAUAAUUGAUCCAAUAUAACAACAUGAGGAUCACCCAUGUGCAGGAUAUCGUAUUUAUUAUAUACGAGAAGGGCAAGAACUGU”, for which the “apparent Kd” value is 343 nM under setting [3] and 475 nM under setting [4].

“UAUAUAUAGGCAGGAUAUACAUGAAUAUAUAUAAUAUAAUAUAAUAUAACAUGAGGAUCACCCAUGUAGAAGGGCCAAUAUAUA”: the “apparent Kd” value reads like this: under setting [3], 56.2 nM; under setting [4], 117 nM.

As to “GGAUAGGACAGAGGAUAUACGUGCUAGAAAUACUAGCAAAAUUUCCUCACAUGAGGAUCACCCAUGUAGAAGGCUGUCCUAUCG”, the “apparent Kd” value by setting is: under setting [3], 14.5 nM; under setting [4], 542 nM.

“UCAAUAUAUCAGGAUAUGACUUUUUGUGUUAAGUCAGAAGGGAUAACAUGAGGAUCACCCAUGUGAUAUAGUGA”: the “apparent Kd” value worked out at 52 nM under setting [3] and 58.9 nM under setting [4].

In the case of “GAAUAAUUGAUCCAUUUUUAAAACAUGAGGAUCACCCAUGUGCAGGAUAUCGUGAGAGUUAAAUACGAGAAGGGCAAGAACUGU”, the “apparent Kd” value by setting is: under setting [3], 123 nM; under setting [4], 173 nM.

As to “CUCAUGUCAGGAUAUCGUGCAGCUACCGAAAGGUAGCUGCACGAGAAGGGACAUGAGGAUCACCCAUGUAUGAA”, the “apparent Kd” value reads like this: under setting [3], 22.2 nM; under setting [4], 18.4 nM.

Take “GUAGCAUACCAAGGAUAUUCAGGGCUUGGAUAGACAUGAGGAUCACCCAUGUGGCGAAAGUCUAGGGAGAAGGUGGAAUGCUAC”: the “apparent Kd” value reads like this: under setting [1], 16.8 nM; under setting [2], 15.1 nM.

Consider “GAUUAACAUGAGGAUCACCCAUGUGAGGAUAUGGACUGGCUCACUUUCCGAUUCGGGUCUAGAAGGCGCAUCUU”, for which the “apparent Kd” value amounted to 33.5 nM under setting [3] and 33.2 nM under setting [4].

Take “CCUGUACAUGAGGAUCACCCAUGUUAGGAUAUCUCGCCGUCGGCUUGCCGACGGUAUUAGAGAAGGGACAAGGG”: the “apparent Kd” value under setting [3] was determined as 32.3 nM and the “apparent Kd” value under setting [4] was 37.6 nM.

Consider “CCGUUACAUGAGGAUCACCCAUGUGAGGAUAUCGGGAUGACUGGCAGCGUGCGGGACACGAGAAGGCACUGGGC”, for which the “apparent Kd” value by setting is: under setting [3], 55.5 nM; under setting [4], 65.1 nM.

Regarding “CUUUUGUCAGGAUAUGAGUAGUAGAACAAUAGUACUACUACUCAGAAGGGACAUGAGGAUCACCCAUGUUCCUC”, the “apparent Kd” value runs as follows: under setting [3], 16.6 nM; under setting [4], 50.5 nM.

For the origin of these results see the EternaBench riboswitch data.
